# Source: PubChem BioAssay
# DDE Tn6 FP inh: inhibitors of Tn6 peptide binding to human fibrin DD(E) | P02675 | Fibrin DD(E) TRITC-Tn6 fluorescence polarization displacement | inhibition, % at 8.3 µM | 370,000 compounds, 0.21% hits | AID 720509;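 active = inhibition above a per-campaign cutoff: mean of compounds within control limits plus 3 SD, cut at about 15% in these data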
# DDE Tn7 FP inh: inhibitors of Tn7 peptide binding to human fibrin DD(E); P02675; FP displacement of FITC-Tn7 peptide from fibrin DD(E); 0% = median of compound wells per plate; inhibition, % at 8.3 µM; 370,000 compounds, 0.13% hits;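 active = inhibition above the mean of compounds falling within the control limits plus 3 SD of them, cut at about 14% in these data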
#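 Assay system: human fibrin DD(E) protein / Input: 2 µM fibrin DD(E) / Benchmarks: high control of 10 µM Aha-Tn7 peptide / Measured by: fluorescence polarization of the labelled Tn7 tracer / Medium: Tris buffer with calcium and detergent, pH 7.8 / Timing: 10 min compound pre-incubation, 3 h probe incubation at room temperature / Repeats: one replicate per compound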
# H9c2 protect: myocardial damage modulation in H9c2 cells; AID 588492; 360,000 compounds, 0.63% hits; protection from H2O2 cell death, % at 20 µM; H9c2 cardiomyocytes, H2O2 injury protection, ATPLite, 2 h;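 active = compounds giving at least 50% protection of heart cells from peroxide-induced death in the single-dose screen, raw or plate-pattern-corrected value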
# TAG inh: reduces triacylglycerol accumulation in H9c2 cells | 230,000 compounds, 0.66% hits | Nile Red lipid (TAG) fluorescence; cells loaded with 200 µM oleic acid | inhibition, % at 12.5 µM | AID 651582;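 active = pattern-corrected inhibition of lipid staining of at least 50% with the nuclear-stain viability signal not falling by more than 50%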
# DAGLB inh: diacylglycerol lipase beta (human) inhibition; HEK293T DAGLB membrane lysate, EnzChek fluorogenic substrate; inhibition, % at 5.17 µM; 340,000 compounds, 0.059% hits; AID 504411; in the data active = inhibition above about 34%
# Target sequence (Q8NCG7 whole entry, looked up): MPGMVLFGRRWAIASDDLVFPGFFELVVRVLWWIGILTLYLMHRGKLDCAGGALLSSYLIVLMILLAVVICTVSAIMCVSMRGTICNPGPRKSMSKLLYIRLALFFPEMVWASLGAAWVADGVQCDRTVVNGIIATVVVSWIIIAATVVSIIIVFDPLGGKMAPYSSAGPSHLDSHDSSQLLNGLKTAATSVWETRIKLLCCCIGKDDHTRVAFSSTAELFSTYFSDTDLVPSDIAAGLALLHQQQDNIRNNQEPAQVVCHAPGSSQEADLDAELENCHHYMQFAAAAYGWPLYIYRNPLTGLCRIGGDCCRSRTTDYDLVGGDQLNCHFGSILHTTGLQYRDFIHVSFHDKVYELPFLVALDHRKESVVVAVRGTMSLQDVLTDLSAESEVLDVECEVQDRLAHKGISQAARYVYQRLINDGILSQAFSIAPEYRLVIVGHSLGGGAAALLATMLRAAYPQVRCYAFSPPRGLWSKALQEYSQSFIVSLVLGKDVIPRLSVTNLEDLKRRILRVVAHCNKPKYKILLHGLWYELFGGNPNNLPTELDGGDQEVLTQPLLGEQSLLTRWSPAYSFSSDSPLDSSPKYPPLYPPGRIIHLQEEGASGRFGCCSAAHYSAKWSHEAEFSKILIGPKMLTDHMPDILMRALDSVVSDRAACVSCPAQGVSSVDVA
# MT1-MMP act inh: blocks activation of human MT1-MMP; P50281; HT1080 RFP-PRO-GFP cells, GFP/RFP ratio fluorescence, overnight; percent of plate control window, DMSO zero; GFP/RFP ratio change, % at 20 µM; 360,000 compounds, 0.061% hits;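 active = GFP/RFP ratio change of at least 30% with cell ATP level not reduced by more than half and red fluorescence within 50% of control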
#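 Compound: 20 µM single dose, 1% DMSO / System: HT1080 RFP-PRO-GFP cells / Controls: DMSO and RFP-L50D-GFP cell wells / Read-out basis: GFP/RFP fluorescence ratio / Schedule: overnight compound exposure at 37 °C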
# A number is an active result; i = inactive; nt = no result shown; ! = repeats disagree. A selection: hits, their analogues and other compounds. The true share with any hit is near 1.4%.
SMILES,DDE Tn6 FP inh,DDE Tn7 FP inh,H9c2 protect,TAG inh,DAGLB inh,MT1-MMP act inh
Cn1cc(C(=O)N/N=C/c2c(O)ccc3ccccc23)ccc1=O,i,i,71,i,i,i
COc1ccc(C(Nc2cc(C)ccn2)c2ccc3ccc(C)nc3c2O)cc1 (centres undefined),i,i,62,i,i,i
Nc1ccn(C2OC(CO)C(O)C2O)c(=O)n1 (centres undefined),i,i,i,nt,nt,i
COC(=O)c1cc(-c2cccc(OCc3ccccc3)c2)c(=O)n2c1CCC2,i,i,nt,nt,nt,nt
CCOC(=O)c1c(C)oc2c1c1c(c3ccccc32)OCN(Cc2ccccn2)C1,i,i,54,i,i,i
C=CCn1c(COc2ccccc2)nnc1SCC(=O)N/N=C/c1ccc(C)cc1,i,i,i,i,i,i
Cc1[nH]c2ccccc2c1/C=N/NC(=O)c1cccs1,i,i,56.0,i,i,i
C[C@H](CO)N1C[C@H](C)[C@@H](CN(C)S(=O)(=O)c2ccccc2)Oc2c(NC(=O)Nc3ccc(C(F)(F)F)cc3)cccc2C1=O,i,i,i,nt,i,i
COc1ccc2c(c1)c(/C=N/Nc1nc3ccccc3[nH]1)c(C)n2C,i,i,i,50,i,i
O=C(N1CCN(c2ccccn2)CC1)N1c2ccccc2Sc2ccccc21,i,i,i,58,i,i
CC[C@@]1(c2ccc(C)cc2)C(=O)N(C(=O)OC)N1C(=O)OC,i,i,nt,nt,nt,nt
Fc1ccc2cnc(-c3ccsc3)cc2c1,i,i,nt,nt,nt,nt
CCOC(=O)C1CCN(C(c2cc3ccc(C)c(C)c3[nH]c2=O)c2nnnn2C2CCCCC2)CC1 (centres undefined),i,i,i,nt,i,i
O=C(CCl)N(Cc1ccccc1)c1ccccc1,i,i,i,i,i,i
O=C(COc1ccc(F)cc1)N/N=C/c1cccc2cccnc12,i,i,53.6,i,i,i
O=Cc1ccc(OCc2cccc(C(F)(F)F)c2)cc1O,i,i,67.9,i,i,i
COC(=O)[C@]12C[C@H](CC(=O)NCc3ccccc3)C(=O)N(Cc3ccc4c(c3)OCO4)C1=C[C@H](C(C)C)O[C@@H]2C1CC1,i,i,nt,nt,nt,nt
O=C(CCCCCNC(=O)c1ccccc1)N/N=C/c1ccccc1O,i,i,i,i,i,i
COc1ccccc1NS(=O)(=O)c1ccc2oc(SCC(=O)N3CCNC3=O)nc2c1,i,i,54.5,i,i,i
COC(=O)[C@]12C[C@H](CC(=O)NCc3cccs3)C(=O)N(CCC3=CCCCC3)C1=C[C@H](C(C)(C)C)O[C@@H]2C,i,i,nt,nt,nt,nt
CC(=O)N(c1ccc2oc(=O)sc2c1)S(=O)(=O)c1ccc(C(=O)O)cc1,i,i,i,nt,i,i
Cc1ccc(-c2nnc(SCC(=O)NNC(=S)Nc3ccccc3)n2C2CCCCC2)cc1,i,i,nt,nt,nt,nt
O=C(CN1CCN(c2ccccc2F)CC1)c1ccc(O)c(O)c1,i,i,52.8,nt,i,i
COc1cccc(-c2cnc3c(NC(C)=O)cc(-c4cc(OC)c(OC)c(OC)c4)cn23)c1,i,i,57.2,i,nt,i
O=C(CN1CCOCC1)N/N=C/c1c(O)ccc2ccccc12,i,i,69,nt,i,i
SMILES,DDE Tn6 FP inh,DDE Tn7 FP inh,H9c2 protect,TAG inh,DAGLB inh,MT1-MMP act inh
Cc1ccc(Sc2ccc(NC(=O)CCl)cc2)cc1C,i,i,i,63,i,i
Cc1cc(C)n(CCC(=O)N/N=C/c2ccccc2O)n1,i,i,54.1,nt,i,i
COC(=O)C1CN(C2CCCC2)CCS(=O)(=O)N1Cc1ccc(C(F)(F)F)cc1 (centres undefined),i,i,nt,nt,nt,nt
C[C@@H](C(=O)Nc1nc(-c2ccccn2)cs1)N1C(=O)C2CCCCC2C1=O (some centres undefined),i,i,94.9,i,i,i
CC(C)(C)c1ccc(S(=O)(=O)N2CCCC(C(=O)NCCN3CCC(Cc4ccccc4)CC3)C2)cc1 (centres undefined),i,i,nt,nt,nt,nt
Cc1ccc(C)c(N=Cc2cc3c(cc2[N+](=O)[O-])OCO3)c1,i,i,62.7,i,i,i
Clc1ccc(/C=N/c2c(-c3ccco3)nc3ccccn23)cc1,i,i,i,nt,i,i
COc1ccccc1C(O)c1ncc(-c2ccccc2C)[nH]1 (centres undefined),i,i,i,i,nt,i
C#CCN(C1CC1)S(=O)(=O)c1ccccc1Br,i,i,nt,nt,nt,nt
COc1ccc(-n2c(C)c(C(C)=O)c3cc(OC(C)=O)ccc32)cc1,i,i,53.3,i,i,i
COC(=O)[C@H]1C[C@@]2(N3CCCC3)c3ccccc3N(C(=O)OC(C)(C)C)[C@H]2N1C(=O)OC(C)(C)C,i,i,nt,nt,nt,nt
C=CC(=O)Nc1ccc(CN2C(=O)N(c3c(Cl)c(OC)cc(OC)c3Cl)Cc3cnc(NCCCCN(CC)CC)nc32)cc1,nt,nt,i,66,i,i
O=C(OC12CCCN(C1)/C(=C/c1ccncc1)C2)c1ccccc1 (centres undefined),i,i,nt,nt,nt,nt
C=CC(=O)N1C/C(=C/c2ccc(F)cc2)C(=O)/C(=C\c2ccc(F)cc2)C1,i,i,i,78,i,i
Cc1ccc(S(=O)(=O)NCCc2nc3ccccc3[nH]2)cc1,i,i,i,nt,i,i
COc1cccc(-c2cnc3c(NC=O)cc(-c4ccc(O)c(OC)c4)cn23)c1,i,i,85.3,i,nt,i
O=C(N/N=C/c1ccncc1)c1cc(C2CC2)nc2ccccc12,nt,nt,i,nt,i,i
CC(C)(C)c1cc[n+](C2=C([O-])c3ccccc3C(=O)/C2=N\S(=O)(=O)c2cccs2)cc1,i,i,i,63.8,nt,i
CCCCc1ccc2nc(NC(=O)c3ccco3)sc2c1,i,i,nt,nt,nt,nt
CCCN(CC1CC1)C(=O)c1ccc(CNC(=O)c2cccc(Br)c2)cc1,i,i,nt,nt,nt,nt
O=c1c(Br)ccc(Br)cc1Br,i,i,i,98.8,i,i
COC(=O)Cn1cc(/C=N/NC(=O)COc2cccc3cccnc23)c2ccccc21,i,i,i,i,i,i
O=C(N/N=C/c1ccccc1O)c1cc[n+]([O-])cc1,i,i,54,nt,i,i
c1ccc(-c2ccc3c(n2)CCCN3Cc2ccccn2)cc1,i,i,nt,nt,nt,nt
Cc1c(O)ccc(C(=O)CN2CCN(c3ccccc3F)CC2)c1O,nt,nt,i,nt,i,i
